Laboratory results published in ChEMBL document CHEMBL3243964, “Biomolecules bearing the S- or SeAsMe2 function: amino acid and steroid derivatives” (J Med Chem, 1979).
Activity calls are given as the source filed them. No cut-off for these calls is given here.

What was measured:
[1] = system: L1210; assay: Carcinostatic activity against mouse L1210 cells allografted in mouse assessed as increase in survival at 100 mg/kg relative to control; assay type: functional
[2] = species on record: Mus musculus; assay: Toxicity in mouse allografted with mouse L1210 cells; assay type: organism-based
[3] = system: L1210; assay: Carcinostatic activity against mouse L1210 cells allografted in mouse assessed as increase in survival at 50 mg/kg relative to control; assay type: functional
[4] = system: L1210; assay: Carcinostatic activity against mouse L1210 cells allografted in mouse assessed as increase in life span at 100 mg/kg relative to control; assay type: functional
Method in brief: (§1)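 Mice bearing L1210 lymphoid leukemia, tested externally. Read-out is percent increased life span (ILS) of treated versus control animals at the dose shown in mg/kg.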

[5] = system: Staphylococcus aureus; assay: Bacteriostatic activity against Staphylococcus aureus 209 cultured in nutrient broth; assay type: functional, organism-based
Method in brief: (§2)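 Bacteria grown in nutrient broth with the compound. Read-out is inhibition of growth, with total inhibition scored. Gram-negative (K. pneumoniae) and Gram-positive strains were tested.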

[6] = system: Staphylococcus aureus; assay: Bacteriostatic activity against Staphylococcus aureus 209; assay type: functional
[7] = system: Klebsiella pneumoniae; assay: Bacteriostatic activity against Klebsiella pneumoniae; assay type: functional, organism-based; method in brief: as §2
[8] = system: L1210; assay: Carcinostatic activity against mouse L1210 cells allografted in mouse assessed as increase in life span at 500 mg/kg relative to control; assay type: functional; method in brief: as §1

| SMILES | T/C [1] [%] | Activity [2] [mg/kg] | T/C [3] [%] | Activity [4] [%] | growth inhibition (GI) [5] | inhibition zone (IZ) [6] [mm] | Activity [7] | Activity [8] [%] |
| --- | --- | --- | --- | --- | --- | --- | --- | --- |
| C[As](C)SCC[C@H](NC(=O)[C@@H](N)CCS[As](C)C)C(=O)O | 144 | > 200 |  |  |  |  |  |  |
| C[As](C)SCC[C@@H](CCCCC(=O)O)S[As](C)C |  | 100 | 128 | 33 |  |  |  |  |
| C[As](C)SCC(N)C(=O)O (racemic) |  | 200 | 110 |  | Active | 15 |  |  |
| C[As](C)SC[C@H](NC(=O)CC[C@H](N)C(=O)O)C(=O)NCC(=O)O [DARINAPARSIN] | 164 | 400 |  |  | Active | 20 | Active | 33 |
